# In ChEMBL document CHEMBL1134413, “Effect of N-alkyl and N-alkenyl substituents in noroxymorphindole, 17-substituted-6,7-dehydro-4,5alpha-epoxy-3,14-dihydroxy-6,7:2',3'-indolomorphinans, on opioid receptor affinity, selectivity, and efficacy” (J Med Chem, 2001):
# Legend:
# [1] = molecular target: T1, Kappa-type opioid receptor (Cavia porcellus, UniProt P41144); assay: Displacement of [3H]U-69593 at opioid receptor kappa 1
# Mu-type opioid receptor [2] = molecular target: T2, Mu-type opioid receptor (Rattus norvegicus, UniProt P33535); assay: Displacement of [3H]DAMGO at mu-opioid receptor
# T2 sequence (P33535 whole entry): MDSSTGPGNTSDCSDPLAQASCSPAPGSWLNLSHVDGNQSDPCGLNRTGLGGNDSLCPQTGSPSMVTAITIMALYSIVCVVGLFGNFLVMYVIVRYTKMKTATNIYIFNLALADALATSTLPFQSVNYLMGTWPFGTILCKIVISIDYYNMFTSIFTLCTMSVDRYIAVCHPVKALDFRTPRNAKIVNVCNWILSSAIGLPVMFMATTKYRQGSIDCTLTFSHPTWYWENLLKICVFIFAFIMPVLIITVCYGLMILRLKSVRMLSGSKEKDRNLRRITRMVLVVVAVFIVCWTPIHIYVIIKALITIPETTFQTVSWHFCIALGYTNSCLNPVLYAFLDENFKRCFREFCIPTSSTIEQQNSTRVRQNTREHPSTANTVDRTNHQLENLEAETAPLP
# [3] = molecular target: T3, Delta-type opioid receptor (Mus musculus, UniProt P32300); assay: Displacement of [3H]DADLE at delta-opioid receptor
# T3 sequence (P32300 whole entry): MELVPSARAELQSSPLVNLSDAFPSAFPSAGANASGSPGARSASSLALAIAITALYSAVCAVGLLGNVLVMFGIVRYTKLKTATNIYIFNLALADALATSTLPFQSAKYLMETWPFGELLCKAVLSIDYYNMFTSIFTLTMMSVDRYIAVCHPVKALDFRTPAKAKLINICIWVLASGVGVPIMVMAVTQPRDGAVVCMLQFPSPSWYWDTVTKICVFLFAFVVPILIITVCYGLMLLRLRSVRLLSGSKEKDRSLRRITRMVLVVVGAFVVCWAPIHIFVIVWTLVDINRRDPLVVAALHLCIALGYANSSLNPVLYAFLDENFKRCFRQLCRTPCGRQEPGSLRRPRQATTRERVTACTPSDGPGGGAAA
# Mus musculus [4] = organism: Mus musculus; assay: Antagonist activity of compound in mouse vas deferens tested with DPDPE; type: functional
# Summary of the method: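 Isolated mouse vas deferens. Antagonism is measured against the δ agonist DPDPE and expressed as Ke (nM). Agonist activity is recorded separately as percent inhibition of contraction height at a single stated concentration.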
# [5] = molecular target: T3, Delta-type opioid receptor; assay: Antagonist activity of compound on SNC 80 stimulated [35S]GTP-gamma-S binding to delta-opioid receptor; type: functional
# Mus musculus [6] = organism: Mus musculus; assay: Percentage inhibition of contraction height in mouse vas deferens (MVD) at 100 nM; type: functional
# Summary of the method: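 Agonist effect read in isolated mouse vas deferens preparation as percent inhibition of contraction height, at one test concentration.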
# Mu-type opioid receptor [7] = molecular target: T2, Mu-type opioid receptor; assay: Antagonist activity of compound on DAMGO stimulated [35S]GTP-gamma-S binding to mu-opioid receptor; type: functional
# Cavia porcellus [8] = organism: Cavia porcellus; assay: Antagonist activity of compound in GPI/LMMP tested with PL-017; type: functional
# Summary of the method: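 Guinea pig ileum longitudinal muscle/myenteric plexus preparation. Antagonism is measured against the μ agonist PL-017 and expressed as Ke (nM). Agonist activity is recorded separately as percent inhibition of contraction height at a single stated concentration.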
# Cavia porcellus [9] = organism: Cavia porcellus; assay: Percentage inhibition of contraction height in guinea pig ileum longitudinal muscle myenteric plexus (GPI/LMMP) 1 uM; type: functional
# Summary of the method: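 Agonist effect read in isolated guinea pig ileum longitudinal muscle/myenteric plexus preparation as percent inhibition of contraction height, at one test concentration.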
# [10] = molecular target: T1, Kappa-type opioid receptor; assay: Antagonist activity of compound on U50,488H stimulated [35S]GTP-gamma-S binding to opioid receptor kappa 1; type: functional
# Mus musculus [11] = organism: Mus musculus; assay: Percentage inhibition of contraction height in mouse vas deferens (MVD) at 1 uM; type: functional
# [12] = molecular target: T3, Delta-type opioid receptor; assay: Antagonist activity of compound on agonist stimulated [35S]GTP-gamma-S binding on delta-opioid receptor; type: functional
# Mu-type opioid receptor [13] = molecular target: T2, Mu-type opioid receptor; assay: Antagonist activity of compound on agonist stimulated [35S]GTP-gamma-S binding on mu-opioid receptor; type: functional
# T1 sequence (P41144 whole entry): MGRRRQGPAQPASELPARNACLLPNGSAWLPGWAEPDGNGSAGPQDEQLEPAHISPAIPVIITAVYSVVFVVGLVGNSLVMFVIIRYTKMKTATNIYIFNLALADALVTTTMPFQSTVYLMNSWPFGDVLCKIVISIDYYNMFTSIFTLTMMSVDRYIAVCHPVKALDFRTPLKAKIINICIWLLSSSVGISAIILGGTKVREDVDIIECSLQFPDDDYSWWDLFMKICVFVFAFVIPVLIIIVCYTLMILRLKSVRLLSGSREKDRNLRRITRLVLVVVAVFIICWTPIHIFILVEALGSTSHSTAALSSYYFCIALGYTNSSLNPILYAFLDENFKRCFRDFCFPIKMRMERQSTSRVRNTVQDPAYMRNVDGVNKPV
SMILES,Ki [1] [nM],Ki (Mu-type opioid receptor [2]) [nM],Ki [3] [nM],other results
CC(C)CCN1CC[C@]23c4c5ccc(O)c4O[C@H]2c2[nH]c4ccccc4c2C[C@@]3(O)[C@H]1C5,670,1300,4.8,–
CC(C)N1CC[C@]23c4c5ccc(O)c4O[C@H]2c2[nH]c4ccccc4c2C[C@@]3(O)[C@H]1C5,6200,> 6600,33,–
CC(C)CN1CC[C@]23c4c5ccc(O)c4O[C@H]2c2[nH]c4ccccc4c2C[C@@]3(O)[C@H]1C5,650,2600,3.8,–
CCCCCCN1CC[C@]23c4c5ccc(O)c4O[C@H]2c2[nH]c4ccccc4c2C[C@@]3(O)[C@H]1C5,3100,4600,26,–
CCN1CC[C@]23c4c5ccc(O)c4O[C@H]2c2[nH]c4ccccc4c2C[C@@]3(O)[C@H]1C5,3000,2500,5,Ke (Mus musculus [4]): 9.6 nM; Ki [5]: 3.2 nM; inhibition at 0.1 µM (Mus musculus [6]): 9%; Ki (Mu-type opioid receptor [7]): 290 nM; Ke (Cavia porcellus [8]): 96 nM; Inhibition (Cavia porcellus [9]): 1.2%; Ki [10]: > 1000 nM
Cl.Oc1ccc2c3c1O[C@H]1c4[nH]c5ccccc5c4C[C@@]4(O)[C@@H](C2)N(CC2CC2)CC[C@]314 [NALTRINDOLE HYDROCHLORIDE],30,–,0.22,Ke (Mus musculus [4]): 0.49 nM; Ke (Cavia porcellus [8]): 43 nM; inhibition at 1 µM (Mus musculus [11]): 16%; Inhibition (Cavia porcellus [9]): 18%; Ki [10]: 4.7 nM; Ki [12]: 0.03 nM
CC(C)=CCN1CC[C@]23c4c5ccc(O)c4O[C@H]2c2[nH]c4ccccc4c2C[C@@]3(O)[C@H]1C5,3200,2800,25,–
CCCCN1CC[C@]23c4c5ccc(O)c4O[C@H]2c2[nH]c4ccccc4c2C[C@@]3(O)[C@H]1C5,900,1300,8.4,–
CN1CC[C@]23c4c5ccc(O)c4O[C@H]2c2[nH]c4ccccc4c2C[C@@]3(O)[C@H]1C5 [OXYMORPHINDOLE],–,66,–,–
CCCCCN1CC[C@]23c4c5ccc(O)c4O[C@H]2c2[nH]c4ccccc4c2C[C@@]3(O)[C@H]1C5,2000,2800,16,–
CCCN1CC[C@]23c4c5ccc(O)c4O[C@H]2c2[nH]c4ccccc4c2C[C@@]3(O)[C@H]1C5,380,–,2,–
C/C=C/CN1CC[C@]23c4c5ccc(O)c4O[C@H]2c2[nH]c4ccccc4c2C[C@@]3(O)[C@H]1C5,960,1200,7.4,Ke (Mus musculus [4]): 26 nM; inhibition at 0.1 µM (Mus musculus [6]): 12%; Ke (Cavia porcellus [8]): 5500 nM; Inhibition (Cavia porcellus [9]): 22%; Ki [10]: 118 nM; Ki [12]: 0.68 nM; Ki (Mu-type opioid receptor [13]): 30 nM
CCCCCCCN1CC[C@]23c4c5ccc(O)c4O[C@H]2c2[nH]c4ccccc4c2C[C@@]3(O)[C@H]1C5,> 7000,4600,79,–
